Data set [1] has as its system Rattus norvegicus. The experiment in a line: Neurotoxicity in Sprague-Dawley rat assessed as effect on local movements at 10 mg/kg, ip administered 30 mins prior to test by open field test relative to control. The data set is classed as toxicity, organism-based. The conditions noted are these: in vivo, 0.5 h. The method in brief:
(§1)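 Male Sprague–Dawley rats, 10 per group, given 10 mg/kg ip daily for 10 days and 30 min before each test. DMSO vehicle group as control. Open field arena 100 × 100 cm with 40 cm walls. Animals video-tracked for 10 min.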

For data set [2], the target named is Sodium-dependent noradrenaline transporter (Homo sapiens, UniProt P23975). Kind of data set: Inhibition of re-uptake of [3H]MPP+ at human NET expressed in HEK293 cells preincubated for 5 mins followed by […] addition measured after 3 min by liquid scintillation counting. The conditions noted are these: hek293. The class given is cell-based. The method in brief:
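HEK293 cells stably expressing human DAT or NET, seeded on PDL-coated plates 24 h before. Preincubated 5 min in Krebs–HEPES buffer pH 7.3 with compound at 0.001 μM to 1 mM (DMSO stock diluted in buffer). Substrate then added: 0.2 μM [3H]dopamine for DAT, 1 min; 0.05 μM [3H]MPP+ for NET, 3 min. Room temperature. Uptake stopped with ice-cold buffer. Cells lysed in 1% SDS and counted by scintillation. Unspecific uptake defined with 10 μM mazindol. IC50 by nonlinear regression.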

The test system of data set [3] is Rattus norvegicus. The experiment in a line: Neurotoxicity in Sprague-Dawley rat assessed as effect on distance traveled in closed arms at 10 mg/kg, ip administered 30 mins prior to test by elevated plus maze test relative to control. The data set is classed as toxicity, organism-based. The note with it: in vivo, 0.5 h. The method in brief: (§2)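 Male Sprague–Dawley rats, 10 per group, dosed 10 mg/kg ip daily for 10 days and 30 min before testing. DMSO vehicle controls. Elevated plus maze, rats placed centrally and video-tracked. Recorded: time in closed and open arms, arm entries, path length.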

The test system of data set [4] is Rattus norvegicus. The experiment in a line: Neurotoxicity in Sprague-Dawley rat assessed as effect on distance traveled in open arms at 10 mg/kg, ip administered 30 mins prior to test by elevated plus maze test relative to control. The note with it: in vivo, 0.5 h. The data set is classed as toxicity, organism-based. The procedure, abridged:
as §2

For data set [5], the system named is Rattus norvegicus. Kind of data set: Neurotoxicity in Sprague-Dawley rat assessed as tail pinch score at 10 mg/kg, ip administered 30 mins prior to test (reference value: 0.8 +/- 0.788). The class given is toxicity, organism-based. The note with it: in vivo, 0.5 h.
In data set [6] the test system is Rattus norvegicus. The experiment in a line: Neurotoxicity in Sprague-Dawley rat assessed as effect on total distance traveled at 10 mg/kg, ip administered 30 mins prior to test by open field test relative to control. The class given is toxicity, organism-based. The conditions noted are these: in vivo, 0.5 h. The method in brief:
as §1

Data set [7] deals with Rattus norvegicus. Kind of data set: Neurotoxicity in Sprague-Dawley rat assessed as effect on resting time at 10 mg/kg, ip administered 30 mins prior to test by open field test relative to control. The data set is classed as toxicity, organism-based. The note with it: in vivo, 0.5 h. The method in brief:
as §1

Data set [8] deals with Rattus norvegicus. The experiment in a line: Neurotoxicity in Sprague-Dawley rat assessed as limb rotation score at 10 mg/kg, ip administered 30 mins prior to test (reference value: 3.3 +/- 0.4830). The note with it: in vivo, 0.5 h. The data set is classed as toxicity, organism-based.
For data set [9], the system named is Rattus norvegicus. The experiment in a line: Neurotoxicity in Sprague-Dawley rat assessed as effect on time spent in the left closed arm at 10 mg/kg, ip administered 30 mins prior to test by elevated plus maze test relative to control. The data set is classed as toxicity, organism-based. The note with it: in vivo, 0.5 h. The procedure, abridged: as §2
The subject of data set [10] is Rattus norvegicus. The experiment in a line: Neurotoxicity in Sprague-Dawley rat assessed as effect on total distance traveled at 10 mg/kg, ip administered 30 mins prior to test by elevated plus maze test relative to control. The class given is toxicity, organism-based. The note with it: in vivo, 0.5 h. The procedure, abridged: as §2
Data set [11] relates to Rattus norvegicus. Kind of data set: Neurotoxicity in Sprague-Dawley rat assessed as effect on time spent at the margin at 10 mg/kg, ip administered 30 mins prior to test by open field test relative to control. The data set is classed as toxicity, organism-based. The note with it: in vivo, 0.5 h. The method in brief:
as §1

The test system of data set [12] is Rattus norvegicus. Kind of data set: Neurotoxicity in Sprague-Dawley rat assessed as effect on average velocity at 10 mg/kg, ip administered 30 mins prior to test by open field test relative to control. The data set is classed as toxicity, organism-based. The conditions noted are these: in vivo, 0.5 h. The method in brief: as §1

The source of these data is ChEMBL document CHEMBL4028886 (J Med Chem, 2017).

Chain of Sodium-dependent noradrenaline transporter (P23975 whole entry): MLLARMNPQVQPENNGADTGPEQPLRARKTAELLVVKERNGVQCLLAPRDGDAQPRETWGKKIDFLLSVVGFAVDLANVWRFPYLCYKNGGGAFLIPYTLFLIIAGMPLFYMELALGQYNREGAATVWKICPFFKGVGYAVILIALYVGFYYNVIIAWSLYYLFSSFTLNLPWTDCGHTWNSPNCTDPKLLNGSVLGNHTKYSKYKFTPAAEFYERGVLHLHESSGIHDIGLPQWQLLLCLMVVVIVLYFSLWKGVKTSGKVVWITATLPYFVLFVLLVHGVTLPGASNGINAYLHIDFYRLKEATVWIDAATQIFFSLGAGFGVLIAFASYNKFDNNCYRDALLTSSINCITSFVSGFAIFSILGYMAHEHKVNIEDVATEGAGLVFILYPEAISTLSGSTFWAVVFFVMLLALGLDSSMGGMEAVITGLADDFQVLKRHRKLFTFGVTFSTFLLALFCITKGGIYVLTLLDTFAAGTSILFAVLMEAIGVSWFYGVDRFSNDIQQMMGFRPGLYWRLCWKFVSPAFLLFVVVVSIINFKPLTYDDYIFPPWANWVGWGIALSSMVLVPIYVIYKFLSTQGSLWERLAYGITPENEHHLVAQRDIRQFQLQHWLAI

Regarding `[O-][S+](Cc1cccs1)C(c1ccccc1)c1ccccc1` (configuration not stated), the Activity result in the data set with Rattus norvegicus [1] is on record as “Non-Toxic”; with Rattus norvegicus [3] it was “Non-Toxic”; with Rattus norvegicus [4], “Non-Toxic”; in the data set with Rattus norvegicus [5] it was 0.9; in the data set on Rattus norvegicus [6] it was “Non-Toxic”; in the data set on Rattus norvegicus [7], “Non-Toxic”. The Activity is recorded as 3.4 in the data set on Rattus norvegicus [8]; “Non-Toxic” with Rattus norvegicus [9]; “Non-Toxic” with Rattus norvegicus [10]; “Non-Toxic” in the data set on Rattus norvegicus [11]; “Non-Toxic” in the data set with Rattus norvegicus [12]. Also, in data set [2], the IC50 result is given as “Not Active”.
